# Sampled rows, rich in hits. Any-hit rate of the full collection: about 2.1%.
# DNMT1 block = blocks human DNA methyltransferase DNMT1; P26358; DNMT1 molecular beacon, Hinp1I cleavage, fluorescence; inhibition (reported as % activation of signal), % at 10 µM; 360,000 tested, 0.83% active; AID 588458; in the data active = inhibition above about 50%
# LMPTP block = blocks human LMPTP phosphatase. recombinant LMPTP-A, OMFP fluorogenic substrate, fluorescence intensity. 360,000 tested, 0.22% active. inhibition, % at 20 µM. P24666. AID 651560;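 active = compounds that cut the enzyme signal by at least half of the control window in the single-dose screen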;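 also: plate controls were DMSO wells with enzyme plus substrate for no effect and substrate without enzyme for full effect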
#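 Test system: LMPTP-A, protein tyrosine phosphatase of low molecular weight; Input: 0.625 nM enzyme; Incubation: 50 min dark incubation at room temperature; Signal: endpoint fluorescence intensity from OMFP dephosphorylation; Read-out basis: % inhibition versus control wells.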
# Scp-1 inhibitor = blocks human Scp-1 phosphatase activity. Q9GZU7. Recombinant Scp1, phosphopeptide, malachite green phosphate absorbance. AID 493091. 340,000 tested, 0.88% active. inhibition, % at 20 µM;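 active = inhibition above about 50% at 20 µM, limit read from the data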;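 also: plate controls were DMSO wells with enzyme for no effect and wells lacking enzyme for full effect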
# Target sequence (Q9GZU7 76-261 limits assumed): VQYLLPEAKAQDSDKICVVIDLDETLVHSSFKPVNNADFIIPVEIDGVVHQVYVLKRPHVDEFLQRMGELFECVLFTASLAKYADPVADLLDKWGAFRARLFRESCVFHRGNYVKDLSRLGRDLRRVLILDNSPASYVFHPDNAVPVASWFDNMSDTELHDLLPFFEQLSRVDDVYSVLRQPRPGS
#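 System: truncated SCP-1 phosphatase (76-261aa); medium: Tris acetate buffer pH 5.5 with MgCl2 and Tween-20; incubation: 45 min room-temperature reaction, 5 min colour, 30 min stabiliser; compound: single 20 µM dose, 1% DMSO; reagent: Phosphorylated 17-residue peptide substrate; read-out: % inhibition at 20 µM; technique: colorimetric free-phosphate detection, absorbance 630 nm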
# STEP block = inhibitors of human striatal-enriched phosphatase STEP | recombinant STEP, OMFP fluorogenic substrate, fluorescence | P54829 | AID 588621 | 360,000 tested, 0.25% active | inhibition, % at 20 µM;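 active = inhibition at 20 µM, scaled per plate between control wells, above about 37%, limit read from the data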;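 also: 0% = DMSO with enzyme and substrate and 100% = substrate only without enzyme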
# Target sequence (P54829 whole entry, looked up): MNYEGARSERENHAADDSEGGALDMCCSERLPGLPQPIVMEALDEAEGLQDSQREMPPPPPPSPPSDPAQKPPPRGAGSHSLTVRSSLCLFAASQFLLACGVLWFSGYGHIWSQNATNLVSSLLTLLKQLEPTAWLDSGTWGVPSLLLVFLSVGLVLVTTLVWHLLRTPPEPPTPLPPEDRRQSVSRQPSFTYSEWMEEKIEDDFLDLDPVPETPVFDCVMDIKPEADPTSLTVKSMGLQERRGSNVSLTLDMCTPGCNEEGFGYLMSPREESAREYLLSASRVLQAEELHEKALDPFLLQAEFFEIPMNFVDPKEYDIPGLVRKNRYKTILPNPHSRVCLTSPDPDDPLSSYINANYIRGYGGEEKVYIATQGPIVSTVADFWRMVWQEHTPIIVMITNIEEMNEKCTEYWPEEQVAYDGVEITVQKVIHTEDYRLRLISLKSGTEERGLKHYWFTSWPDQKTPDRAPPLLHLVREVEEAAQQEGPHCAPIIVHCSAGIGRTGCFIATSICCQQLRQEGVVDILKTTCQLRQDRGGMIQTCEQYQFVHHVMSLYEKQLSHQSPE
#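 Assay system: isolated STEP enzyme. Buffer or medium: pH 6.0 Bis-Tris with DTT and Tween 20. Also added: fluorogenic phosphatase substrate OMFP at 25 µM final. Dosing: 20 µM, 1% DMSO. Timing: 20 min reaction, room temperature, in the dark. Measured by: fluorescence intensity, excitation 480 nm, emission 540 nm. Evaluation: normalized % inhibition.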
# GRK2 aptamer HTS = blocks RNA aptamer binding to human GRK2; bead flow cytometry, FAM-aptamer displacement from GRK2; AID 488847; 330,000 tested, 0.59% active; inhibition of aptamer binding, % at 10 µM;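 active = inhibition of aptamer binding above 40%, roughly 3 SD of noise, on plates passing a quality check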;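 also: median bead fluorescence of bound FAM aptamer so fluorescent compounds give negative values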
# SUMO1-SIM PPI = alters human SUMO1 binding to SIM partners. P63165. 360,000 tested, 0.33% active. SUMO1 binding to a labelled peptide, TR-FRET, 1 h. inhibition, % at 20 µM. AID 602429; in the data active = inhibition above about 37%
# GRK2 CP1 = confirmation of human GRK2 inhibitors displacing RNA aptamer | shares compounds with GRK2 aptamer HTS | bead-bound GRK2, FAM-aptamer displacement, flow cytometry | aptamer displacement, % at 10 µM | 2,000 tested, 4% active | AID 504451;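 active = aptamer displacement above 40%, near three times the noise of non-fluorescent compounds, on plates passing quality checks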;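 also: negative values mostly reflect intrinsic compound fluorescence rather than true enhancement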
# Aptamer quench 1 = counter-screen for GRK2 aptamer inhibitors: fluorescent aptamer quenchers; fluorescence change (kMESF span), kMESF (test concentration not listed); Fluorescent RNA aptamer beads, quenching, flow cytometry; hits give high values; shares compounds with GRK2 aptamer HTS; 110 tested, under 10 active;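 active = compounds whose bead fluorescence drops by more than 37 kMESF across the dose range, marking them as dye quenchers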
# FAM quench CP1 = quenches fluorescent RNA aptamer, GRK2 hit artifact; AID 504580; 2,000 tested, under 10 active; fluorescence response (% of DMSO), % at 10 µM; Carboxyfluorescein RNA aptamer on beads, flow cytometry quenching; hits give low values; shares compounds with GRK2 aptamer HTS;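 active = compounds that quench the bead-bound fluorescent RNA probe, cutting fluorescence to under half of the solvent control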;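 also: counterscreen run without GRK2 so only probe quenching by compound is measured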
# GRK2 confirm 2 = human GRK2 inhibition confirmation, cherry pick 2 | bead-bound GRK2, FAM-aptamer displacement, flow cytometry | inhibition of aptamer binding, % at 10 µM | shares compounds with GRK2 aptamer HTS | 360 tested, under 10 active;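 active = inhibition of aptamer binding above 40%, about triple the noise seen with nonglowing compounds, on plates passing quality control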;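 also: negative values mostly come from compounds that fluoresce themselves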
# FAM quench CP2 = quenches fluorescent RNA aptamer, GRK2 hit artifact; shares compounds with GRK2 aptamer HTS; carboxyfluorescein RNA aptamer beads, flow cytometry quenching; hits give low values; fluorescence response vs DMSO, % at 10 µM; 360 tested, under 10 active;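 active = response vs DMSO under 50%, meaning signal dropped by over half, treated as fluorescence quencher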;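 also: labelled aptamer on streptavidin beads without GRK2 as a quench counter-screen; 100% = bead fluorescence of DMSO wells and lower means quenching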
# The depositor's hits bear a star; . = no result shown.
SMILES,DNMT1 block,LMPTP block,Scp-1 inhibitor,STEP block,GRK2 aptamer HTS,SUMO1-SIM PPI,GRK2 CP1,FAM quench CP1,others
COc1ccc(-c2cc(C(=O)Nc3cc(OC)cc(C(=O)Nc4cccc(C(F)(F)F)c4)c3)[nH]n2)cc1,18,3,-4,-2,0,16,-1,97,
CC(C)(C)CC(=O)NC(=S)NCCc1ccccc1,-1,2,-2,-1,80*,1,-1,96,
CNC(=O)c1ccsc1NC(=O)CS(=O)(=O)c1ccccc1,-3,0,0,0,1,5,.,.,GRK2 confirm 2=11;FAM quench CP2=100
COc1ccc(-c2cc3ccccc3oc2=O)cc1NC(=O)c1ccc([N+](=O)[O-])o1,6,11,2,6,0,-7,.,.,
O=C(CNS(=O)(=O)c1ccc(Cl)c(C(F)(F)F)c1)NC1CCCCCC1,3,-1,-7,0,43*,5,.,.,GRK2 confirm 2=13;FAM quench CP2=100
Cc1ccc(C)c(S(=O)(=O)NCCCc2ccccc2)c1,1,1,2,0,81*,30,0,109,
CCOc1ccc(NC(=O)CN(C)C(=O)c2cc(-c3ccco3)nc3ccccc23)cc1OCC,-1,2,-5,1,.,-5,1,96,
C[C@@H]1Cc2c(O)c(O)cc(O)c2C(=O)O1,39,0,26,4,6,2,.,.,
CC1CCN(S(=O)(=O)c2ccc3c(c2)NC(=O)CS3)CC1,2,-2,-5,2,2,4,.,.,
Cc1c(C(=O)O)cccc1-n1c(C)cc(/C=N/NC(=O)c2cc3ccccc3o2)c1C,4,-3,-3,1,50*,11,3,136,
Cc1cc(C)n2nc(SCC(=O)c3c(N)n(CC(C)C)c(=O)n(C)c3=O)nc2n1,1,-1,-2,0,72*,7,-3,101,
Nc1nc(N)c(N=O)c(Nc2cccc(Cl)c2)n1,.,0,.,.,.,-22,.,.,
CCCCNC(=O)CNC(=O)c1nn(-c2ccc(OC)cc2)c(=O)c2ccccc12,1,0,-7,0,26,-14,2,94,
Cn1c2nc(=O)n(-c3ccccc3)c(=O)c-2nc2c1CCCC2,8,5,.,-1,.,4,.,.,
COc1ccc(O)c(C(=O)c2cnn(-c3ccccc3)c2)c1,-1,1,-5,3,5,-5,.,.,
CCOC(=O)CSc1nnc(CSc2nc3sc4c(c3c(=O)[nH]2)CCC4)n1C,11,-1,-8,1,67*,3,1,101,
O=c1c2ccccc2nc2n1CCc1c-2[nH]c2ccccc12,7,-1,-14,0,19,-1,3,95,
COc1ccccc1Oc1c(C)oc2c(CN3CCOCC3)c(O)ccc2c1=O,-2,0,1,-2,58*,-4,3,99,
NC(=O)COC(=O)CCCSc1nc2ccccc2s1,1,-1,-12,-1,51*,0,1,97,
CC1(C)CC(=O)C=C(c2ccc(-c3ccc(OC(F)(F)F)cc3)cc2)C1=O,8,0,.,4,.,-13,.,.,
CN1CCN(S(=O)(=O)c2ccc(NC(=O)C(C)(C)C)cc2)CC1,0,-1,-6,0,81*,2,-4,98,
C[C@@H]1CN([C@H](C)CO)C(=O)c2cc(Br)cnc2O[C@@H]1CN(C)C(=O)Cc1ccccc1,0,-1,.,-2,.,3,.,.,
O=C(CNC(=O)c1ccccc1F)N/N=C/c1ccc2c(c1)OCO2,1,-1,-1,0,82*,-5,-2,101,
CCC(C)c1ccccc1NC(=O)c1cccnc1 (centres undefined),-1,0,-4,-2,4,0,.,.,
COCCNC(=O)c1ccccc1N(Cc1ccccc1)S(=O)(=O)c1ccc(C)cc1,-1,0,-5,-2,15,-5,-1,99,
SMILES,DNMT1 block,LMPTP block,Scp-1 inhibitor,STEP block,GRK2 aptamer HTS,SUMO1-SIM PPI,GRK2 CP1,FAM quench CP1,others
OC[C@@H]1CN(Cc2ccc(Cl)cc2)C[C@H](n2cnc3c(NCc4ccc(F)cc4)ncnc32)O1,-12,1,.,-2,.,4,.,.,
CCN(CC(=O)Nc1ccc(C#N)cc1)CC(=O)Nc1ccc2c(c1)OCCO2,-2,-1,.,0,.,8,.,.,
O=C(N/N=C/c1ccccc1O)c1ccc2c(c1)OCO2,0,-2,-15,2,0,-7,.,.,
COc1ccc(NC(=O)c2ccccc2NC(=O)c2ccccc2)cc1,-1,-1,-7,-2,41*,5,.,.,GRK2 confirm 2=-22;FAM quench CP2=97
COc1cccc(NC(=O)N(C)C[C@H]2OCc3cn(nn3)CCCC(=O)N([C@@H](C)CO)C[C@@H]2C)c1,-5,-3,.,-2,.,-16,.,.,
CCc1nc2c(OCc3ccc(F)c(F)c3)cccn2c1N(C)C(=O)c1cccs1,1,1,.,3,.,-2,.,.,
CC(=O)Nc1ccc(S(=O)(=O)N(C)CC(=O)OCC(=O)N2CCCCCC2)cc1,-1,-1,-8,-2,3,0,.,.,
CC(=O)C1=C(C)NC(=O)CC1c1ccccc1Cl (centres undefined),0,-1,-3,0,48*,1,-6,127,
COc1ccc(Nc2ccc(Nc3ccc(OC)cc3)nn2)cc1,-6,1,3,0,0,-7,.,.,
O=[N+]([O-])c1nccn1C1C=CC(O)C(CO)O1 (centres undefined),.,-1,.,.,.,-7,.,.,
CCN(CC)C(=O)c1ccccc1NS(=O)(=O)c1ccc(OC)c(C(=O)N2CCOCC2)c1,0,-1,-2,-1,61*,1,-2,100,

# Assay outcomes: PubChem BioAssay, several laboratories
